For assay [1], the system named is Staphylococcus aureus. The assay can be described thus: Antibacterial activity against methicillin-resistant Staphylococcus aureus USA300 at 5 ug after 18 to 20 hrs by CLSI disk diffusion assay. Type of assay: functional. The conditions noted are these: read-out: DIZ. The essentials:
(§1)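 Disk diffusion on 4 mm Mueller-Hinton agar swabbed with about 10^8 CFU/mL suspension in PBS; 6 mm paper disk loaded with 5 µg compound in DMSO; 37 °C ambient air for 18–20 h; diameter of the complete inhibition zone measured in mm with callipers from the plate back; at least three independent experiments, mean with standard error; 6 mm means no inhibition.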
Background: Agar diffusion results depend on both activity and mobility in agar.

The test system of assay [2] is Staphylococcus aureus. In words: Synergistic antibacterial activity against methicillin-susceptible Staphylococcus aureus ATCC 29213 in presence of sulfamethoxazole after 20 hrs by broth microdilution-based checkerboard titration assay. Type of assay: functional. (Broth dilution looks for growth in wells or tubes with falling amounts of substance.)
Assay [3] has as its system Staphylococcus aureus. The assay can be described thus: Antibacterial activity against hospital-associated methicillin-resistant Staphylococcus aureus COL after 20 hrs by CLSI microdilution assay. Type of assay: functional.
Assay [4] deals with Staphylococcus aureus. The assay can be described thus: Bactericidal activity against hospital-associated methicillin-resistant Staphylococcus aureus COL preincubated for 20 hrs followed by agar plating and measured after 18 to 20 hrs. Type of assay: functional. The essentials: (§2)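 MBC taken from broth microdilution (final about 10^5 CFU/mL, Mueller-Hinton broth, 37 °C for 20 h). Clear wells (basal optical density) were spread on TSA plates and incubated at 37 °C for 18–20 h. The lowest concentration giving no colonies is reported. At least triplicate.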

The subject of assay [5] is Staphylococcus aureus. In words: Antibacterial activity against hospital-associated methicillin-resistant Staphylococcus aureus COL at 5 ug after 18 to 20 hrs by CLSI disk diffusion assay. Type of assay: functional. The note with it: read-out: DIZ. The essentials: as §1
Assay [6] deals with Staphylococcus aureus. In words: Synergistic antibacterial activity against hospital-associated methicillin-resistant Staphylococcus aureus COL in presence of sulfamethoxazole after 20 hrs by broth microdilution-based checkerboard titration assay. Type of assay: functional.
In assay [7] the test system is Staphylococcus aureus. In words: Synergistic antibacterial activity against methicillin-resistant Staphylococcus aureus USA300 in presence of sulfamethoxazole after 20 hrs by broth microdilution-based checkerboard titration assay. Type of assay: functional.
Assay [8] deals with Staphylococcus aureus. In words: Synergistic antibacterial activity against methicillin-resistant Staphylococcus aureus USA300 assessed as fractional inhibitory concentration index in presence of sulfamethoxazole after 18 hrs by broth microdilution-based checkerboard titration assay. Type of assay: functional.
Assay [9] deals with Staphylococcus aureus. In words: Potentiation of sulfamethoxazole-mediated antibacterial activity against hospital-associated methicillin-resistant Staphylococcus aureus COL assessed as sulfamethoxazole MIC after 20 hrs by CLSI microdilution assay (reference value: 200 microg/ml). Type of assay: functional.
Assay [10] concerns Staphylococcus aureus. The assay can be described thus: Synergistic antibacterial activity against methicillin-susceptible Staphylococcus aureus ATCC 29213 assessed as fractional inhibitory concentration index in presence of sulfamethoxazole after 18 hrs by broth microdilution-based checkerboard titration assay. Type of assay: functional.
The subject of assay [11] is Staphylococcus aureus. In words: Antibacterial activity against methicillin-resistant Staphylococcus aureus USA300 after 20 hrs by CLSI microdilution assay. Type of assay: functional. The conditions noted are these: USA300, 20 h.
Assay [12] has as its system Staphylococcus aureus. The assay can be described thus: Bactericidal activity against methicillin-susceptible Staphylococcus aureus ATCC 29213 preincubated for 20 hrs followed by agar plating and measured after 18 to 20 hrs. Type of assay: functional. The method in brief: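 Broth microdilution per CLSI guideline. Compounds diluted 2-fold in MHB from 100 mM DMSO stocks. Inoculum ~10^5 CFU/mL final, from overnight TSB culture diluted in PBS. Plates incubated at 37 °C. Wells without growth by optical density spread on TSA and incubated at 37 °C. MBC is the lowest concentration giving no colonies. At least triplicate.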

Assay [13] concerns Staphylococcus aureus. The assay can be described thus: Bactericidal activity against methicillin-resistant Staphylococcus aureus USA300 preincubated for 20 hrs followed by agar plating and measured after 18 to 20 hrs. Type of assay: functional. The essentials: as §2
Assay [14] has as its system Staphylococcus aureus. The assay can be described thus: Antibacterial activity against methicillin-susceptible Staphylococcus aureus ATCC 25923 at 5 ug after 18 to 20 hrs by CLSI disk diffusion assay. Type of assay: functional. The conditions noted are these: read-out: DIZ. The essentials:
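Mueller-Hinton agar, 4 mm deep, swabbed with PBS-diluted overnight TSB culture (~10^8 CFU/mL). Paper disk (6 mm) loaded with compound in DMSO, incubated 37 °C in ambient air. Complete inhibition zone diameter read from plate back with callipers; 6 mm means no inhibition. At least three independent experiments, mean with standard error.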

In assay [15] the test system is Staphylococcus aureus. The assay can be described thus: Synergistic antibacterial activity against hospital-associated methicillin-resistant Staphylococcus aureus COL assessed as fractional inhibitory concentration index in presence of sulfamethoxazole after 18 hrs by broth microdilution-based checkerboard titration assay. Type of assay: functional.
In the next assay the test system is A549. The assay can be described thus: Cytotoxicity against human A549 cells after 24 to 48 hrs by fluorescence-based assay. Type of assay: cell-based. The essentials:
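A549 cells, ~10^4 per well in DMEM, given 2-fold serial dilutions of compound (DMSO stock diluted in DMEM). Incubated at 37 °C, 5% CO2. PrestoBlue added for 1 h, then fluorescence read at excitation 535 nm and emission 610 nm as a measure of viable cells.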

In assay [16] the test system is Staphylococcus aureus. In words: Potentiation of sulfamethoxazole-mediated antibacterial activity against methicillin-resistant Staphylococcus aureus USA300 assessed as sulfamethoxazole MIC after 20 hrs by CLSI microdilution assay (reference value: 100 microg/ml). Type of assay: functional. The conditions noted are these: USA300, 20 h.
Assay [17] concerns Staphylococcus aureus. The assay can be described thus: Potentiation of sulfamethoxazole-mediated antibacterial activity against methicillin-susceptible Staphylococcus aureus ATCC 29213 assessed as sulfamethoxazole MIC after 20 hrs by CLSI microdilution assay (reference value: 100 microg/ml). Type of assay: functional. The note with it: ATCC 29213, 20 h.
Assay [18] has as its system Staphylococcus aureus. The assay can be described thus: Antibacterial activity against methicillin-susceptible Staphylococcus aureus ATCC 29213 after 20 hrs by CLSI microdilution assay. Type of assay: functional. The note with it: ATCC 29213, 20 h.

From ChEMBL document CHEMBL4270522, “Halogenated trimethoprim derivatives as multidrug-resistant Staphylococcus aureus therapeutics” (Bioorg Med Chem, 2018) come the findings set out here.

Converted amounts (≈) assume the structure as drawn.

By MIC is commonly meant the lowest concentration that inhibits growth of the organism. The MBC is the smallest concentration meeting the test's criterion for killing. Read a low MBC as more potent killing. Broadly, the IC50 is the concentration that gives 50% inhibition. Low values mean greater potency in that assay, high ones weaker potency in that assay. In the case of `COc1cc(Cc2cnc(N)nc2N)cc(Cl)c1OC`, the results for the zone of inhibition at 5 µg/disc with Staphylococcus aureus [1], with Staphylococcus aureus [5] and in the assay on Staphylococcus aureus [14] were 18.1 mm, 6 mm and 15.1 mm, respectively. Also, the FIC in the assay on Staphylococcus aureus [2], with Staphylococcus aureus [6] and with Staphylococcus aureus [7] was 0.06 throughout. In addition, the MIC against Staphylococcus aureus [3] was 5 µg/mL (≈ 17 µM); in the assay on Staphylococcus aureus [9], 12.5 µg/mL; against Staphylococcus aureus [11] it was 2.5 µg/mL (≈ 8.48 µM); with Staphylococcus aureus [16], 6.25 µg/mL; in the assay on Staphylococcus aureus [17] it was 6.25 µg/mL; with Staphylococcus aureus [18], 1.25 µg/mL (≈ 4.24 µM). The minimal bactericidal concentration (MBC) in the assay with Staphylococcus aureus [4] was found to be 10 µg/mL (≈ 33.9 µM); in the assay on Staphylococcus aureus [12] it was 1.25 µg/mL (≈ 4.24 µM); in the assay with Staphylococcus aureus [13] it was 2.5 µg/mL (≈ 8.48 µM). The “fractional inhibitory concentration index (FICI)” value with Staphylococcus aureus [8], in the assay with Staphylococcus aureus [10] and in the assay on Staphylococcus aureus [15] was 0.12 in each case. In the assay with A549, this compound had an IC50 of 467 µM.

Take `COc1cc(Cc2cnc(N)nc2N)cc(Br)c1OC`: the zone of inhibition at 5 µg/disc was 20.4 mm in the assay with Staphylococcus aureus [1], 6 mm in the assay on Staphylococcus aureus [5] and 17.4 mm with Staphylococcus aureus [14]. Besides, the FIC with Staphylococcus aureus [2], with Staphylococcus aureus [6] and with Staphylococcus aureus [7] was 0.06 in each case. For the same compound, the MIC in the assay with Staphylococcus aureus [3] is 5 µg/mL (≈ 14.7 µM); in the assay on Staphylococcus aureus [9] it was 12.5 µg/mL; with Staphylococcus aureus [11], 1.25 µg/mL (≈ 3.69 µM); with Staphylococcus aureus [16], 6.25 µg/mL; with Staphylococcus aureus [17], 6.25 µg/mL; with Staphylococcus aureus [18], 1.25 µg/mL (≈ 3.69 µM). Also, the values for the MBC against Staphylococcus aureus [4], against Staphylococcus aureus [12] and against Staphylococcus aureus [13] were 5 µg/mL (≈ 14.7 µM), 1.25 µg/mL (≈ 3.69 µM) and 1.25 µg/mL (≈ 3.69 µM), respectively. Besides, the entries for the “fractional inhibitory concentration index (FICI)” value in the assay with Staphylococcus aureus [8], in the assay on Staphylococcus aureus [10] and in the assay with Staphylococcus aureus [15] were 0.18, 0.12 and 0.12, respectively. Moreover, 321 µM corresponded to half-maximal inhibition in the assay with A549 (IC50).

As for `COc1cc(Cc2cnc(N)nc2N)cc(I)c1OC`, the zone of inhibition at 5 µg/disc in the assay with Staphylococcus aureus [1] was 22.8 mm; with Staphylococcus aureus [5], 6 mm; in the assay with Staphylococcus aureus [14], 21 mm. Moreover, the FIC with Staphylococcus aureus [2] amounted to 0.03; in the assay on Staphylococcus aureus [6], 0.06; with Staphylococcus aureus [7], 0.06. Further, the MIC stood at 2.5 µg/mL (≈ 6.47 µM) against Staphylococcus aureus [3]; 12.5 µg/mL in the assay with Staphylococcus aureus [9]; 1.25 µg/mL (≈ 3.24 µM) against Staphylococcus aureus [11]; 6.25 µg/mL in the assay on Staphylococcus aureus [16]; 3.13 µg/mL in the assay with Staphylococcus aureus [17]; 1.25 µg/mL (≈ 3.24 µM) with Staphylococcus aureus [18]. Besides, the MBC in the assay on Staphylococcus aureus [4] was determined as 5 µg/mL (≈ 12.9 µM); against Staphylococcus aureus [12], 1.25 µg/mL (≈ 3.24 µM); in the assay with Staphylococcus aureus [13], 1.25 µg/mL (≈ 3.24 µM). For the same compound, the “fractional inhibitory concentration index (FICI)” value in the assay with Staphylococcus aureus [8] is recorded as 0.12; in the assay with Staphylococcus aureus [10], 0.09; in the assay with Staphylococcus aureus [15], 0.12. For the same compound, in the assay on A549, the IC50 stood at 266 µM.
